Experimental findings from ChEMBL document CHEMBL4138212, “Novel triazine dimers with potent antitrypanosomal activity” (Eur J Med Chem, 2018) are described below.

Calls of active or inactive are those of the source. The calls are words filed in the database; no cut-off is given here.

In test [1] the test system is Trypanosoma brucei brucei. The test can be described thus: Antitrypanosomal activity against suramin-sensitive Trypanosoma brucei brucei Squib 427 after 72 hrs by resazurin dye-based fluorometric method. The format is functional, organism-based. As to conditions: Squib 427, 72 h. Put shortly:
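Bloodstream parasites in HMI-9 with 10% heat-inactivated FBS at 7×10⁴/mL were exposed to five 4-fold dilutions from 64 µg/mL for 72 h at 37 °C in 5% CO₂. IC₅₀ comes from % growth reduction versus controls, as the mean of at least two independent determinations.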
A general note: The colour change of resazurin is a common sign of viable cells or microbes.

Test [2] relates to Trypanosoma cruzi. Nature of the test: Antitrypanosomal activity against beta-galactosidase expressing nifurtimox-sensitive Trypanosoma cruzi Tulahuen CL2 infected in human MRC5 SV2 cells assessed as decrease in parasite burden after 168 hrs by spectrophotometric method. It counts as functional, organism-based. As to conditions: Tulahuen CL2, MRC-5 SV2, 168 h.
Test [3] in a line: Cytotoxicity against human MRC5 SV2 cells assessed as decrease in cell viability after 72 hrs by resazurin dye-based fluorometric method. The conditions noted are these: MRC-5 SV2, 72 h.
The subject of test [4] is Plasmodium falciparum. Nature of the test: Antiplasmodial activity against chloroquine-resistant Plasmodium falciparum K1 infected in human O-positive erythrocytes assessed as decrease in parasitaemia after 72 hrs by NBT dye-based spectrophotometric method. The format is functional, organism-based. The conditions noted are these: K1, 72 h.
In test [5] the test system is Leishmania infantum. The test can be described thus: Antileishmanial activity against amastigote stage of Leishmania infantum MHOM/MA(BE)/67 infected in mouse primary peritoneal macrophages assessed as decrease in parasite burden after 120 hrs by Giemsa staining-based microscopic method. It counts as functional, organism-based. As to conditions: MHOM/MA(BE)/67, 120 h.

Test [6] concerns Trypanosoma brucei rhodesiense. Nature of the test: Antitrypanosomal activity against Trypanosoma brucei rhodesiense STIB-900 after 72 hrs by resazurin dye-based fluorometric method. The format is functional, organism-based. As to conditions: STIB-900, 72 h. Put shortly:
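Parasites in HMI-9 with 10% heat-inactivated FBS at 2×10⁴/mL were exposed to five 4-fold dilutions from 64 µg/mL for 72 h at 37 °C in 5% CO₂. IC₅₀ comes from % growth reduction versus controls, as the mean of at least two independent determinations.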

Test [7] relates to Trypanosoma brucei brucei. Nature of the test: Antitrypanosomal activity against suramin-sensitive Trypanosoma brucei brucei Squib 427 infected in Swiss mouse assessed as reduction in parasitemia at 10 mg/kg administered first dose orally 1/2 hrs prior to infection followed by dosed intraperitoneally as qd for 5 days measured on day 4 of compound dosing by Giemsa staining-based microscopic method relative to control. Further details: scale not given: the % may be the effect or the level left. The format is functional. Put shortly:
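Female Swiss mice, 6 per group, were infected IP with about 1×10⁴ trypanosomes on day 0. The first dose was given orally ½ h before infection, then IP for 5 days, in DMSO, DMSO/PEG200 (1/50) or PBS for suramin. On day 4, tail-vein blood smears were Giemsa-stained and counted microscopically. Activity = 100 − (mean parasitemia treated/mean vehicle-infected control)×100.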

Test [8] relates to Trypanosoma brucei brucei. Nature of the test: Antitrypanosomal activity against suramin-sensitive Trypanosoma brucei brucei Squib 427 infected in Swiss mouse assessed as increase in mouse survival at 10 mg/kg administered first dose orally 1/2 hrs prior to infection followed by dosed intraperitoneally as qd for 5 days measured on day 14 post infection. The format is functional, organism-based. Put shortly: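 Female Swiss mice, 6 per group, were infected IP with about 1×10⁴ trypanosomes in 0.25 ml PBS-diluted donor blood on day 0. The first dose was given orally ½ h before infection, then IP for 5 days. Vehicles were 100% DMSO or DMSO/PEG200 (1/50); suramin was formulated in PBS. Mortality was monitored daily, ill animals were euthanized, and survivors were counted on day 14 post-infection.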

Usually IC50 stands for the concentration needed to halve the response being measured. In the case of `Cc1cc(C)c(Nc2nc(Nc3ccc(C#N)cc3)nc(Nc3ccc(Nc4nc(Nc5ccc(C#N)cc5)nc(Nc5c(C)cc(C)cc5C)n4)cc3)n2)c(C)c1`, the IC50 in test [1] is 0.53 µM; in test [2] it was above 64 µM; in test [3] it was above 64 µM; in test [4], above 64 µM; in test [5], above 64 µM; in test [6] it was 0.02 µM.

As for `CO[C@H]1O[C@@H]2O[C@@]3(C)CC[C@H]4[C@H](C)CC[C@@H]([C@H]1C)[C@@]24OO3`, the IC50 in test [3] is above 64 µM; in test [4], 0.02 µM.

Take `O=C(Cn1ccnc1[N+](=O)[O-])NCc1ccccc1` [BENZNIDAZOLE]: the IC50 in test [2] is 2.56 µM; in test [3] it was above 64 µM.

Consider `CCN(CC)CCCC(C)Nc1ccnc2cc(Cl)ccc12` (stereo not drawn) [CHLOROQUINE], for which, in test [3], the concentration for half-maximal inhibition (IC50) was above 64 µM.

With `Nc1nc(N)nc(Nc2ccc([As]3SCC(CO)S3)cc2)n1` (stereo not drawn) [MELARSOPROL], the IC50 in test [3] worked out at 7.4 µM.

With `CCCCCCCCCCCCCCCCOP(=O)([O-])OCC[N+](C)(C)C` [MILTEFOSINE], in test [3], the IC50 is above 64 µM.

Take `CC1CS(=O)(=O)CCN1/N=C/c1ccc([N+](=O)[O-])o1` (stereo not drawn) [NIFURTIMOX]: the results for the IC50 in test [2] and in test [3] were 0.7 µM and above 64 µM, respectively.

As to `Cc1ccc(C(=O)Nc2ccc(S(=O)(=O)O)c3cc(S(=O)(=O)O)cc(S(=O)(=O)O)c23)cc1NC(=O)c1cccc(NC(=O)Nc2cccc(C(=O)Nc3cc(C(=O)Nc4ccc(S(=O)(=O)O)c5cc(S(=O)(=O)O)cc(S(=O)(=O)O)c45)ccc3C)c2)c1` [SURAMIN], in test [3], the IC50 was above 64 µM. Further, the Activity in test [7] was 100%. The result in test [8] was Active.
